# Measured values pooled from the literature.
# Each line is one published result; the experiments were not run side by side.
# Effect on: cell growth or viability
Structure (SMILES),cell line,method,time,notes,IC50
CN(C)c1ccc2cc(C(=O)N[C@@H](CCCNC(=N)CCl)C(=O)NCc3ccccc3)ccc2c1,S-180,,48 h,,8.4 µM
O=C(O)c1ccc2c(c1)nc(Nc1cccc(Cl)c1)c1ccncc12,HD-MB03,,,,0.501 µM
CC(=NN=C1SC(C)C(=O)N1C)c1c(O)c2ccccc2oc1=O (stereo not shown),human Skin fibroblast,MTT,48 h,,> 100 µM
CON(C)C(=O)N1N=C(c2cc(F)ccc2F)S[C@@]1(CCCN)c1ccccc1,MB002,,7 days,,0.000967 µM
CC(=O)O[C@H]1C(=O)[C@@]2(C)[C@H]([C@H](OC(=O)c3ccccc3)[C@]3(O)C[C@H](OC(=O)[C@H](O)[C@@H](NC(=O)c4ccccc4)c4ccccc4)C(C)=C1C3(C)C)[C@]1(OC(C)=O)CO[C@@H]1C[C@@H]2O,KB 3-1,MTT,,,0.00772 µM
COc1ccc(-c2nc(C(=O)Nc3nnc(-c4cc5ccccc5[nH]4)s3)cc3c2[nH]c2ccccc23)cc1,BT-474,MTT,72 h,,4.09 µM
O=C(Nc1cccc(CO)c1)c1c[nH]c2ccc(Cl)cc12,SK-N-BE,MTT,,,19 µM
COc1cccc2c1C(=O)c1c(O)c3c(c(O)c1C2=O)C[C@@](O)(C(=O)CO)C[C@@H]3O[C@H]1C[C@H](N)[C@H](O)[C@H](C)O1,BT-474,MTT,72 h,,1.82 µM
CC(=NN=C1NC(=O)C(C)S1)c1c(O)c2ccccc2oc1=O (stereo not shown),human Skin fibroblast,MTT,48 h,,> 100 µM
COc1cccc(OCCCN)c1-c1cc(Nc2cnc(C#N)cn2)n[nH]1,MB002,,7 days,,0.0263 µM
CCOC(=O)c1sc(=NN=C(C)c2c(O)c3ccccc3oc2=O)n(CC)c1C,human Skin fibroblast,MTT,48 h,,> 100 µM
O=C(NCc1ccc(CO)cc1)c1c[nH]c2ccc(Cl)cc12,SK-N-BE,MTT,,,15 µM
CCN1CCN(Cc2ccc(Nc3ncc(F)c(-c4cc(F)c5nc(C)n(C(C)C)c5c4)n3)nc2)CC1,MB002,,7 days,,0.0719 µM
CCn1c(-c2nnc(NC(=O)c3cc4c([nH]c5ccccc54)c(-c4ccc(OC)cc4)n3)s2)cc2ccccc21,BT-474,MTT,72 h,,20.1 µM
COc1cccc2c1C(=O)c1c(O)c3c(c(O)c1C2=O)C[C@@](O)(C(=O)CO)C[C@@H]3O[C@H]1C[C@H](N)[C@H](O)[C@H](C)O1,BT-474,MTT,48 h,,0.8 µg/mL
Oc1ccc(Nc2nc(-c3ccc(Cl)cc3)cs2)cc1,WM278,MTS,24 h,,20 µM
CNC(=S)NN=C(C)c1c(O)c2ccccc2oc1=O,human Skin fibroblast,MTT,48 h,,> 100 µM
Cn1c(-c2nnc(NC(=O)c3cc4c([nH]c5ccccc54)c(-c4ccc(F)cc4)n3)s2)cc2ccccc21,BT-474,MTT,72 h,,18.4 µM
CCN1C(=O)C(C)SC1=NN=C(C)c1c(O)c2ccccc2oc1=O (stereo not shown),human Skin fibroblast,MTT,48 h,,> 100 µM
O=C(N/N=C/c1c(O)ccc2ccccc12)c1cc(-c2ccc3ccccc3c2)n[nH]1,WM278,MTS,24 h,,29 µM
CC[C@]1(O)C[C@H]2CN(CCc3c([nH]c4ccccc34)[C@@](C(=O)OC)(c3cc4c(cc3OC)N(C=O)[C@H]3[C@@](O)(C(=O)OC)[C@H](OC(C)=O)[C@]5(CC)C=CCN6CC[C@]43[C@@H]65)C2)C1,KB 3-1,MTT,,,0.00744 µM
Cn1c(=O)n(-c2ccc(C(C)(C)C#N)cc2)c2c3cc(-c4cnc5ccccc5c4)ccc3ncc21,MB002,,7 days,,0.031 µM
CCOC(=O)c1sc(=NN=C(C)c2c(O)c3ccccc3oc2=O)[nH]c1C,human Skin fibroblast,MTT,48 h,,> 100 µM
CC(C)C[C@H](NC(=O)[C@H](Cc1ccccc1)NC(=O)c1cnccn1)B(O)O,SK-ES1,ATP luminescence,,,0.0087 µM
COc1cccc2c1C(=O)c1c(O)c3c(c(O)c1C2=O)C[C@@](O)(C(=O)CO)C[C@@H]3O[C@H]1C[C@H](N)[C@H](O)[C@H](C)O1,human Skin fibroblast,MTT,48 h,,0.16 µM
Nc1nc2[nH]cc(CCc3ccc(C(=O)N[C@@H](CCC(=O)O)C(=O)O)cc3)c2c(=O)[nH]1,MB002,,7 days,,0.0635 µM
COc1cc(Nc2nccc(-c3cnn4nc(OC)ccc34)n2)cc(C(F)(F)F)c1,NCI-H1563,ATP luminescence,,,> 3 µM
COc1cccc2c1C(=O)c1c(O)c3c(c(O)c1C2=O)C[C@@](O)(C(=O)CO)C[C@@H]3O[C@H]1C[C@H](N)[C@H](O)[C@H](C)O1,U373 MG,SRB,,,0.88 µM
CC(=NN=c1sc(N=Nc2ccc(C)cc2)c(C)n1C)c1c(O)c2ccccc2oc1=O,human Skin fibroblast,MTT,48 h,,> 100 µM
COc1cccc2c1C(=O)c1c(O)c3c(c(O)c1C2=O)C[C@@](O)(C(=O)CO)C[C@@H]3O[C@H]1C[C@H](N)[C@H](O)[C@H](C)O1,MB002,,7 days,,0.0645 µM
CC(=NN=c1scc(C)n1C)c1c(O)c2ccccc2oc1=O,human Skin fibroblast,MTT,48 h,,> 100 µM
CNc1ncc2cc(-c3ccc(-c4cccc(C)n4)cc3Cl)c(=O)n(C[C@H]3OC[C@H](N)CO3)c2n1,CFPAC-1,MTT,24 h,,23.9 µM
CC(C)c1cc(-c2n[nH]c(=O)n2-c2ccc3c(ccn3C)c2)c(O)cc1O,BT-474,imaging,24 h,,0.412 µM
COc1cc(-c2nc(C(=O)Nc3nnc(-c4cc5ccccc5n4C)s3)cc3c2[nH]c2ccccc23)cc(OC)c1OC,BT-474,MTT,72 h,,9.15 µM
COc1ccc2c(c1)NC(=O)CN2c1nc(C)nc2c1CCC2,A375/TxR,MTS,,drug-resistant strain,0.0011 µM
Cc1nc(Nc2ncc(C(=O)Nc3c(C)cccc3Cl)s2)cc(N2CCN(CCO)CC2)n1,MB002,,7 days,,2.65 µM
O=C(Nc1nnc(-c2cc3ccccc3[nH]2)s1)c1cc2c([nH]c3ccccc32)c(-c2ccccc2)n1,BT-474,MTT,72 h,,5.68 µM
